Consider 23 molecules from ChEMBL document CHEMBL1126810, “Development of selective tight-binding inhibitors of leukotriene A4 hydrolase” (J Med Chem, 1993).

Data set [1] has as its target T1, Leukotriene A-4 hydrolase (Homo sapiens, UniProt P09960).
T1 sequence (P09960 whole entry): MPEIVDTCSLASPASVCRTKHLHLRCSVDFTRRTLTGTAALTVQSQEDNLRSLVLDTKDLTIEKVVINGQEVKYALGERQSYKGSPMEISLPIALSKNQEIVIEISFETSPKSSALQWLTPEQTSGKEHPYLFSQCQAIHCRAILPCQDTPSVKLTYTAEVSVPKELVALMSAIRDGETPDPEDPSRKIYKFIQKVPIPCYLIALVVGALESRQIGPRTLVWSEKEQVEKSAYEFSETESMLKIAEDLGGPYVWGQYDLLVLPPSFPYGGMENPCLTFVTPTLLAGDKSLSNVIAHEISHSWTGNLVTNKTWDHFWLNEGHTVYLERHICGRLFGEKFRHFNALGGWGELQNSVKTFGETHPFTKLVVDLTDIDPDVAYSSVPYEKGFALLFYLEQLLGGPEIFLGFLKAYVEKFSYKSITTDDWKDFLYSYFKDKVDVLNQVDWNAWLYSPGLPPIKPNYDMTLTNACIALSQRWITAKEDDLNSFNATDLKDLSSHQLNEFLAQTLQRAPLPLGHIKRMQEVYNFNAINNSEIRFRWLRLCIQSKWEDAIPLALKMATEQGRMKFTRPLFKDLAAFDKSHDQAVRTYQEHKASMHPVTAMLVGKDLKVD
The data set can be described thus: Inhibition of amidase activity of LTA4 hydrolase purified from human leukocytes.

The nature of data set [2]: Ratio kcat /Km ([…]/M 1/s). Details: scale not given here; call rule not given here.
For data set [3], the target named is T2, Leukotriene A-4 hydrolase (Homo sapiens) (UniProt P09960).
T2 sequence (whole entry): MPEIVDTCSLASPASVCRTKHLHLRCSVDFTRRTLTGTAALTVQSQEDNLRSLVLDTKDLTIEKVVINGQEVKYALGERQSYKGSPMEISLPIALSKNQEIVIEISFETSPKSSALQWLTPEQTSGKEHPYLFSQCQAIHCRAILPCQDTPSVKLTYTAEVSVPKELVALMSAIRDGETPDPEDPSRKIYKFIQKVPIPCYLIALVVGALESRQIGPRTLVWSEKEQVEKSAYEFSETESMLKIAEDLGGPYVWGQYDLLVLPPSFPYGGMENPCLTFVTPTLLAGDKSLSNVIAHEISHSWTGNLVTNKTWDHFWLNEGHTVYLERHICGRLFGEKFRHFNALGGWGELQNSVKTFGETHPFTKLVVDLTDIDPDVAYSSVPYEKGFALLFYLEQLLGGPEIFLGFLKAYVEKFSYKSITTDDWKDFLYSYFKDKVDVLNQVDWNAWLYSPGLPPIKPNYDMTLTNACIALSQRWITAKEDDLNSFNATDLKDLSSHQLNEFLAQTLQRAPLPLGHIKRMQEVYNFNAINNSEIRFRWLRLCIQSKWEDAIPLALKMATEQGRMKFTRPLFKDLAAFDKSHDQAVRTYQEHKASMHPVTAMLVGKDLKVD
The experiment in a line: Kinetic parameter kcat against LTA4 hydrolase purified from human leukocytes. Put shortly:
(§1)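 Amino acid amides tested as substrates in 50 mM Tris-Cl, pH 7.6, with 0.1 M NaCl. p-Nitroaniline release read at 410 nm using ε 8850 M⁻¹ cm⁻¹.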

Data set [4] addresses Cytosol aminopeptidase (Homo sapiens, UniProt P28838). The data set can be described thus: Inhibitory concentration against cytosolic leucine aminopeptidase.
Data set [5] concerns the target T1, Leukotriene A-4 hydrolase. The experiment in a line: Ability at 1 mM to inhibit amidase activity of LTA4 hydrolase (1.4 ug) purified from human leukocytes; NI=No inhibition. An outline of the steps:
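Human leukocyte enzyme (1.4 μg) in 0.05 M Tris-HCl, pH 8.0, with 1.5 mM L-alanyl p-nitroanilide as substrate. Inhibitor tested at 1 mM; thiol compounds assayed with 5 mM DTT. p-Nitroaniline release followed spectrophotometrically at 405 nm.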

Substrate in data set [6]: C[C@H](N)C(=O)Nc1ccc([N+](=O)[O-])cc1
The experiment in a line: (§2) Kinetic parameter Vmax against LTA4 hydrolase purified from human leukocytes was determined. Put shortly:
as §1

Substrate in data set [7]: NC(N)=NCCC[C@H](N)C(=O)Nc1ccc([N+](=O)[O-])cc1
The data set is described as §2. An outline of the steps:
as §1

Substrate in data set [8]: C[C@@H](N)C(=O)Nc1ccc([N+](=O)[O-])cc1
The description is as §2. Put shortly: as §1

Substrate in data set [9]: NCCCC[C@H](N)C(=O)Nc1ccc([N+](=O)[O-])cc1
Described as §2. An outline of the steps: as §1

Substrate in data set [10]: C[C@H](N)C(=O)Nc1ccc([N+](=O)[O-])cc1
The experiment in a line: (§3) Kinetic parameter (Km) for hydrolysis of LTA4 hydrolase purified from human leukocytes. An outline of the steps: as §1

Substrate in data set [11]: NC(N)=NCCC[C@H](N)C(=O)Nc1ccc([N+](=O)[O-])cc1
Described as §3. An outline of the steps:
as §1

Substrate in data set [12]: NCCCC[C@H](N)C(=O)Nc1ccc([N+](=O)[O-])cc1
The description is as §3. An outline of the steps: as §1

Sequence of Cytosol aminopeptidase (P28838 whole entry): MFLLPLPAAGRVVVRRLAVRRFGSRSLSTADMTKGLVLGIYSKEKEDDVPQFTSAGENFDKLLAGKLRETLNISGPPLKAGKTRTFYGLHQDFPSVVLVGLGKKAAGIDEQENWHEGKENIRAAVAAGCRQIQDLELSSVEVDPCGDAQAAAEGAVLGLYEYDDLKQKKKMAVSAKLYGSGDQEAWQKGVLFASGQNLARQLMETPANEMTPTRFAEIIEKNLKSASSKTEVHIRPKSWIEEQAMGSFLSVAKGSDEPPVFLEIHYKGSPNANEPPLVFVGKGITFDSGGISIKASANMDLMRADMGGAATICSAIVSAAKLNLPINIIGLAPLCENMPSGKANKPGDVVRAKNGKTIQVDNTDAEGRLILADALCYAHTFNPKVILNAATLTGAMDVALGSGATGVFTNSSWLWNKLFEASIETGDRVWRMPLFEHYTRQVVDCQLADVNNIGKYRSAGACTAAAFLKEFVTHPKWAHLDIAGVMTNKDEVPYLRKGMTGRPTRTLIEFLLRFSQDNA

The IC50 is the midpoint of a concentration-inhibition curve. `CC(C)C[C@H](/N=C(\S)[C@@H](O)[C@H](N)Cc1ccccc1)C(=O)O`: the IC50 in data set [1] was more than 100 µM.

As for `CC(C)C[C@H](N)C(=O)Nc1ccc([N+](=O)[O-])cc1`, the Ratio in [2] turned out to be 0.0005. Also, the k cat in [3] was 0.15 s⁻¹.

Turning to `CC(C)C[C@H](NC(=O)C(S)C(N)Cc1ccccc1)C(=O)O` (stereo not given in full), the IC50 in data set [1] was more than 250 µM.

Take `O=C(Nc1ccc([N+](=O)[O-])cc1)[C@@H]1CCCN1`: the Ratio in data set [2] worked out at 0.0015. Also, the k cat in [3] is 0.15 s⁻¹.

Turning to `COC(=O)C(S)C(N)Cc1ccccc1` (stereo not given), the IC50 in data set [1] turned out to be 250 µM.

On to `N[C@@H](Cc1ccccc1)[C@H](O)C(=O)OCc1ccccc1`, for which, in data set [1], the IC50 came out at 20 µM.

On to `CCOC(=O)CC(F)(F)C(=O)c1[nH]cnc1C`, for which the IC50 in data set [1] is more than 1000 µM.

Regarding `CCCCC/C=C\C\C=C/C=C/C=C/[C@@H]1O[C@H]1CCCC(=O)O`, the Ratio in [2] amounted to 0.09. For the same molecule, the k cat in data set [3] is 0.68 s⁻¹.

As to `N[C@@H](Cc1ccccc1)[C@H](O)C(=O)NCc1ccccc1`, the IC50 in [1] was more than 100 µM.

Regarding `N[C@@H](Cc1ccc(OCc2ccccc2)cc1)[C@H](O)C(=O)OCc1ccccc1`, in data set [4], the IC50 was determined as 80 µM.

As for `NCCCC[C@H](N)C(=O)Nc1ccc([N+](=O)[O-])cc1`, in data set [2], the Ratio was found to be 0.00035. In data set [3], the k cat is 0.035 s⁻¹.

For `N[C@H](Cc1ccccc1)[C@H](O)C(=O)O`, the IC50 entry in data set [5] was “Not Active”.

`NC(Cc1ccccc1)P(=O)(O)NCC(=O)O` (stereo not given): in data set [1], the IC50 was more than 100 µM.

In [4], `N[C@@H](Cc1ccc(OCc2ccccc2)cc1)C(=O)C(=O)OCc1ccccc1` had an IC50 of more than 100 µM.

For the molecule `COC(=O)C(=O)[C@@H](N)Cc1ccc(OCc2ccccc2)cc1`, in [4], the IC50 was 50 µM.

Turning to `COC(=O)[C@H](O)[C@H](N)Cc1ccccc1`, in data set [5], the IC50 result was “Not Active”.

Take `COC(=O)[C@@H](O)[C@H](N)Cc1ccccc1`: the IC50 result in data set [5] is “Not Active”.

Molecule `CC(C)C[C@H](/N=C(\S)[C@H](O)[C@H](N)Cc1ccccc1)C(=O)O` came in with an IC50 in data set [1] of more than 100 µM.

In the case of `CC(C)C[C@H](/N=C(\S)[C@H](O)[C@@H](N)Cc1ccccc1)C(=O)O`, the 50% inhibitory concentration (IC50) in [1] was more than 100 µM.

Consider `C[C@H](N)C(=O)Nc1ccc([N+](=O)[O-])cc1`, for which, in data set [2], the Ratio was 0.0012. Besides, the k cat in [3] was 0.6 s⁻¹.

`N[C@H](CS)Cc1ccc(OCc2ccccc2)cc1` yielded an IC50 in [4] of more than 50 µM.

Regarding `NC(N)=NCCC[C@H](N)C(=O)Nc1ccc([N+](=O)[O-])cc1`, in [2], the Ratio came to 0.00075. The molecule also came in with a k cat in [3] of 0.15 s⁻¹.

B1: Leukotriene A-4 hydrolase (Homo sapiens), P09960 (protein)
chain: MPEIVDTCSLASPASVCRTKHLHLRCSVDFTRRTLTGTAALTVQSQEDNLRSLVLDTKDLTIEKVVINGQEVKYALGERQSYKGSPMEISLPIALSKNQEIVIEISFETSPKSSALQWLTPEQTSGKEHPYLFSQCQAIHCRAILPCQDTPSVKLTYTAEVSVPKELVALMSAIRDGETPDPEDPSRKIYKFIQKVPIPCYLIALVVGALESRQIGPRTLVWSEKEQVEKSAYEFSETESMLKIAEDLGGPYVWGQYDLLVLPPSFPYGGMENPCLTFVTPTLLAGDKSLSNVIAHEISHSWTGNLVTNKTWDHFWLNEGHTVYLERHICGRLFGEKFRHFNALGGWGELQNSVKTFGETHPFTKLVVDLTDIDPDVAYSSVPYEKGFALLFYLEQLLGGPEIFLGFLKAYVEKFSYKSITTDDWKDFLYSYFKDKVDVLNQVDWNAWLYSPGLPPIKPNYDMTLTNACIALSQRWITAKEDDLNSFNATDLKDLSSHQLNEFLAQTLQRAPLPLGHIKRMQEVYNFNAINNSEIRFRWLRLCIQSKWEDAIPLALKMATEQGRMKFTRPLFKDLAAFDKSHDQAVRTYQEHKASMHPVTAMLVGKDLKVD
The Km is the substrate concentration at which the rate is half of its maximum. As for B1, the Vmax (nM min-1 mg-1) in data set [6] came to 530; in [7], 135; in data set [8], 0; in data set [9] it was 30. The Km is 500 µM in data set [10], 200 µM in [11] and 100 µM in [12].
